Converted amounts (≈) assume the structure as drawn. The source made the active and inactive calls. No cut-off for these calls is given here.
Key:
[1] = Aqueous solubility of the compound after 1 hrs by HPLC-UV method; assay type: physicochemical; conditions: deionized water
Procedure, shortened: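 Shaken in tubes at 25 °C for 1 h, protected from light, then filtered through 0.2 μm filters; filtrate diluted in deionized water and quantified by reversed-phase HPLC-UV (C18 column, room temperature, methanol/water 70:30 v/v, 1.0 mL min−1).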

DU-145 = assay: Cytotoxicity against human DU145 cells assessed as reduction in cell viability up to 20 uM after 24 hrs by MTT assay; assay type: functional, cell-based
Procedure, shortened: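 Cells were grown as adherent monolayers at 37 °C in 5% CO2: SKOV3 in advanced DMEM, DU145 and MB231 in RPMI-1640 with glutamine and 10% FBS. They were seeded at 2000–7500 cells/well, treated on day 1 for 24 h with drug in DMSO (final DMSO <0.1%), then given MTT at 0.83 mg mL−1 final overnight. After SDS/HCl lysis, A570 was read as percent of drug-free control; five replicate wells.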

[2] = target: T1, Solute carrier organic anion transporter family member 1B3 (Homo sapiens, UniProt Q9NPD5); assay: Inhibition of human OATP1B3 expressed in HEK293 cells assessed as FMTX uptake after 5 mins by fluorescence assay; assay type: cell-based; conditions: for inhibition (INH): human, hek293, 5 min
T1 sequence (Q9NPD5 whole entry): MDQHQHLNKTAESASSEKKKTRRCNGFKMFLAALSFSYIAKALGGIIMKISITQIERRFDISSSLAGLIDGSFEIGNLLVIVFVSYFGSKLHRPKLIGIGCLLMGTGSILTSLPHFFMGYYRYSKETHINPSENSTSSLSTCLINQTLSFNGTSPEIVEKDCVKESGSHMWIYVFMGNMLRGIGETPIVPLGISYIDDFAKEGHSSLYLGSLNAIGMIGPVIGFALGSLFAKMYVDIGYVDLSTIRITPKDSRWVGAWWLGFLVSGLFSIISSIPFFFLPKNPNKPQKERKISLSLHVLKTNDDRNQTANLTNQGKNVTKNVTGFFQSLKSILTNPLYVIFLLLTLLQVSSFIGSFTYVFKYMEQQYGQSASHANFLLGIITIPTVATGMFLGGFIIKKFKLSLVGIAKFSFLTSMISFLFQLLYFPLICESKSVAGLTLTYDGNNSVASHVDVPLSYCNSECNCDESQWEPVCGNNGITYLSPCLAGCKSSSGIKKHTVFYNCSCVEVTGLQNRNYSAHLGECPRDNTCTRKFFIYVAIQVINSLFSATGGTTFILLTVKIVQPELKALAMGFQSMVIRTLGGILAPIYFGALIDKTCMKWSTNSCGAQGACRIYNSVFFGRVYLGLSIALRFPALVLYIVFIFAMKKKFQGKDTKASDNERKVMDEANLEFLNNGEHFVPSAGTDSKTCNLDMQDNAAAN
Procedure, shortened: (§1)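 Stably transfected HEK293 cells (human OAT1, OAT3, OCT1, OCT2, OATP1B3, OATP2B1) and mock cells were assayed 16 h after seeding in HEPES uptake buffer, pH 7.2, with fluorescent probe ± compound. Incubation was 5 min for OAT1/3 and OATPs, and 10 min for OCT1/2. Reference inhibitors were probenecid (OATs), quinine (OCTs) and rifampicin (OATPs). Uptake was stopped with ice-cold PBS and cells were lysed in Tris/Triton. Fluorescence was normalised to BCA protein; triplicates, repeated 2–3 times.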

[3] = target: T2, Solute carrier organic anion transporter family member 2B1 (Homo sapiens, UniProt O94956); assay: Inhibition of human OATP2B1 expressed in HEK293 cells assessed as DBF uptake after 5 mins by fluorescence assay; assay type: cell-based; conditions: for inhibition (INH): human, hek293, 5 min; procedure, shortened: as §1
T2 sequence (O94956 whole entry): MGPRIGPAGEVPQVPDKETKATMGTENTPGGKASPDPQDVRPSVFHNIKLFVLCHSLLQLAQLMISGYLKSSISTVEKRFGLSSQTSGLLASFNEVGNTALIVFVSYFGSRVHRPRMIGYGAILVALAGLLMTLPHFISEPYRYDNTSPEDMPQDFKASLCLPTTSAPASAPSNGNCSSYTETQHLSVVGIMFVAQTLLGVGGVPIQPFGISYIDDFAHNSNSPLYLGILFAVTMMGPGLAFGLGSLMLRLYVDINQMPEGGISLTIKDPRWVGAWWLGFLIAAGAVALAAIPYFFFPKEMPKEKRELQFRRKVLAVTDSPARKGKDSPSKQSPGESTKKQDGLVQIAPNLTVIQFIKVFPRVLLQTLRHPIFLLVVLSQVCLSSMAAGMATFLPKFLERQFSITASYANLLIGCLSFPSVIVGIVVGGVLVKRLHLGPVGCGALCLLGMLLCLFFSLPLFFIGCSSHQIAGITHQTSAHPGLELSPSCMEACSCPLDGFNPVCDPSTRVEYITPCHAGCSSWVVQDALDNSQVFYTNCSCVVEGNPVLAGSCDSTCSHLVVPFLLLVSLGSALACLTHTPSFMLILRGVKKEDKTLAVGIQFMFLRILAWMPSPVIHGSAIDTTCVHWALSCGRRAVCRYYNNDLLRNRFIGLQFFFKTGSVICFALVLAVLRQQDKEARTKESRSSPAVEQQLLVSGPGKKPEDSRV

[4] = target: T3, Solute carrier family 22 member 1 (Homo sapiens, UniProt O15245); assay: Inhibition of human OCT1 expressed in HEK293 cells assessed as Asp+ uptake after 10 mins by fluorescence assay; assay type: cell-based; conditions: for inhibition (INH): human, hek293, 10 min; procedure, shortened: as §1
T3 sequence (O15245 whole entry): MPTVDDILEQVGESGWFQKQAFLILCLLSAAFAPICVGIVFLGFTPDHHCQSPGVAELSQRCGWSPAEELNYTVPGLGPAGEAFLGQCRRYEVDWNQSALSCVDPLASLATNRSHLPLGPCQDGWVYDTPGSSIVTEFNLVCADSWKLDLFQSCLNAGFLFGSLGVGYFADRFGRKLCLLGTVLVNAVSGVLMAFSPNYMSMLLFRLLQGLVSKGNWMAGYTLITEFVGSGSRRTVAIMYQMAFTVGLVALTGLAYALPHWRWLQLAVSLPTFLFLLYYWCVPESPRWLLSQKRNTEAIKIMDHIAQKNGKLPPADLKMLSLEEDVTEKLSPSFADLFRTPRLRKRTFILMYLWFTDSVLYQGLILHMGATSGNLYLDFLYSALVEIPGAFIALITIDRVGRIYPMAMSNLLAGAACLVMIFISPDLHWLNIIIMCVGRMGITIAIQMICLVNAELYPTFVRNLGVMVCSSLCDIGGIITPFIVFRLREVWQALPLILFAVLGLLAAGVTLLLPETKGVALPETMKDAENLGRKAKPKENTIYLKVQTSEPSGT

HEK293 = assay: Cytotoxicity against HEK293 cells assessed as reduction in cell viability up to 200 uM after 10 mins by MTT assay; assay type: cell-based; conditions: human, hek293, 10 min
Procedure, shortened: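 HEK293-mock cells were exposed to 100 or 200 μM for 10 min. MTT was added at 0.83 mg mL−1 final and incubated overnight. Cells were lysed in 15% SDS/0.015 M HCl and absorbance was read at 570 nm. Viability is given as % of drug-free controls.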

COc1ccc(/C=C\c2cc(OC)c(OC)c(OC)c2)cc1O[C@@H]1O[C@H](CO)[C@@H](O)[C@H](O)[C@H]1O
solubility at 1 h [1]: 1830 µg/mL (≈ 3820 µM)
Activity (DU-145): Active
IC50 [2]: > 200 µM
inhibition (INH) [2]: Dose-dependent effect
IC50 [3]: > 200 µM
inhibition (INH) [3]: Dose-dependent effect
IC50 [4]: > 200 µM
inhibition (INH) [4]: Dose-dependent effect
Activity (HEK293): Non-Toxic

COc1ccc(/C=C\c2cc(OC)c(OC)c(OC)c2)cc1O [COMBRETASTATIN A4]
solubility at 1 h [1]: 3 µg/mL (≈ 9.48 µM)
Activity (DU-145): Active
IC50 [2]: 195 µM
inhibition (INH) [2]: Dose-dependent effect
IC50 [3]: 12.3 µM
inhibition (INH) [3]: Dose-dependent effect
IC50 [4]: > 200 µM
inhibition (INH) [4]: Dose-dependent effect
Activity (HEK293): Non-Toxic

From ChEMBL document CHEMBL4257448, “Deciphering the origins of molecular toxicity of combretastatin A4 and its glycoconjugates: interactions with major drug transporters and their safety profiles in vitro and in vivo” (Medchemcomm, 2017)
